Assay results from different studies.
Compare with care: the assays were run in different laboratories. pIC50, pKd, pKi: −log10 of the molar value.
BCL2L1: Bcl-2-like protein 1 (BCL2L1, Homo sapiens, UniProt Q07817)
PPO3: PPO3 (Agaricus bisporus, UniProt C7FF04)
CNR1: Cannabinoid receptor 1 (CNR1, Homo sapiens, UniProt P21554)

target	effect on	mode	technique	setting	quantity	value	Compound
BCL2L1	ligand displacement		AlphaScreen		pKi	8.77	Cc1ncsc1-c1ccc([C@H](C)NC(=O)[C@@H]2C[C@@H](O)CN2C(=O)[C@@H](NC(=O)CCCCCCCS(=O)(=O)NC(=O)c2nc(N3CCc4cccc(C(=O)Nc5nc6ccccc6s5)c4C3)ccc2-c2cnn(CC34CC5CC(CC(C5)C3)C4)c2C)C(C)(C)C)cc1
PPO3	enzyme activity	inhibitor			pIC50	< 4.30	Cc1ccccc1NC(=O)CSc1nc2ccccc2cc1C=Nn1c(S)nnc1-c1ccccc1
BCL2L1	ligand displacement		AlphaScreen		pKi	8.88	CCNC(=O)c1nc(N2CCc3cccc(C(=O)Nc4nc5ccccc5s4)c3C2)ccc1-c1cnn(CC23CC4CC(CC(C4)C2)C3)c1C
Mu-type opioid receptor (Oprm1, Mus musculus, UniProt P42866)	ligand displacement		radioligand		pKi	5.39	CC(C)[C@@H](CN1CCc2ccccc2C1)NC(=O)c1cccc(-c2cccc(C#N)c2)c1
Endothelin-1 receptor (EDNRA, Homo sapiens, UniProt P25101)	ligand displacement		radioligand	cell membranes	pIC50	9.37	CCCNS(=O)(=O)Nc1ncnc(OCCOc2ncc(Br)cn2)c1-c1ccc(Br)cc1
BCL2L1	ligand displacement		AlphaScreen		pKi	9.57	CC1(C)CCC(c2ccc(Cl)cc2)=C(CN2CCN(c3ccc(C(=O)NS(=O)(=O)c4ccc(N[C@H](CCNCCOCCOCCOCCNc5cccc6c5C(=O)N(C5CCC(=O)NC5=O)C6=O)CSc5ccccc5)c(S(=O)(=O)C(F)(F)F)c4)cc3)CC2)C1 (some centres unmarked)
5-hydroxytryptamine receptor 2A (HTR2A, Homo sapiens, UniProt P28223)	calcium signal	antagonist			pIC50	5.46	CN1CCC(CNc2ccc3ncc(-c4cccc(OC(F)(F)F)c4)n3n2)CC1
Vitamin K-dependent protein C (PROC, Homo sapiens, UniProt P04070)	binding		SPR		pKd	4.02	CCCCCCCCCCCCCCCC(=O)O
cGMP-specific 3',5'-cyclic phosphodiesterase (PDE5A, Homo sapiens, UniProt O76074)	enzyme activity				pIC50	< 3.76	Cn1cc2c(C(=O)O)ccc(NS(=O)(=O)c3ccc(OCC4CCC4)c(Cl)c3)c2n1
CNR1	calcium signal	antagonist	fluorescence		pIC50	< 5.00	O=c1c(NCCc2ccc(Cl)cc2Cl)c(Nc2ccc(Cl)cc2)c1=O
BCL2L1	ligand displacement		AlphaScreen		pKi	8.21	Cc1ncsc1-c1ccc([C@H](C)NC(=O)[C@@H]2C[C@@H](O)CN2C(=O)[C@@H](NC(=O)CCCCCCCS(=O)(=O)NC(=O)c2nc(N3CCc4cccc(C(=O)Nc5nc6ccccc6s5)c4C3)ccc2-c2cc(C#N)n(CC34CC5CC(CC(C5)C3)C4)c2C)C(C)(C)C)cc1
Poly [ADP-ribose] polymerase 1 (PARP1, Homo sapiens, UniProt P09874)	enzyme activity	inhibitor	fluorescence		pIC50	< 5.00	COc1ccc2c(=O)[nH]c3c(nnn3Cc3ccc(C)cc3)c2c1
BCL2L1	ligand displacement		AlphaScreen		pKi	10.95	Cc1c(-c2ccc(N3CCc4cccc(C(=O)Nc5nc6ccccc6s5)c4C3)nc2C(=O)NCCOCCOCCOCCO)cnn1CC12CC3CC(CC(C3)C1)C2
DNA-directed RNA polymerase, mitochondrial (POLRMT, Homo sapiens, UniProt O00411)	enzyme activity	inhibitor			pIC50	7.65	Cc1ccccc1-c1cc(=O)oc2cc(OC(C)C(=O)N(C)C)ccc12 (centres unmarked)
BCL2L1	ligand displacement		AlphaScreen		pKi	8.04	CC1(C)CCC(c2ccc(Cl)cc2)=C(CN2CCN(c3ccc(C(=O)NS(=O)(=O)c4ccc(N[C@H](CCN(CCOCCOCCOCCNc5cccc6c5C(=O)N(C5CCC(=O)NC5=O)C6=O)C5CCC5)CSc5ccccc5)c(S(=O)(=O)C(F)(F)F)c4)cc3)CC2)C1 (some centres unmarked)
Histone deacetylase 2 (HDAC2, Homo sapiens, UniProt Q92769)	enzyme activity	inhibitor	fluorescence		pIC50	6.78	O=C(NO)c1ccc(Cn2cnc3c(Nc4cccc([N+](=O)[O-])c4)ncnc32)cc1
BCL2L1	ligand displacement		AlphaScreen		pKi	10.85	CCS(=O)(=O)NC(=O)c1nc(N2CCc3cccc(C(=O)Nc4nc5ccccc5s4)c3C2)ccc1-c1cnn(CC23CC4CC(CC(C4)C2)C3)c1C
Serine/threonine-protein kinase VRK2 (VRK2, Homo sapiens, UniProt Q86Y07)	enzyme activity	inhibitor			pIC50	4.57	Cn1cc(C2=C(c3cn(CCCSC(=N)N)c4ccccc34)C(=O)NC2=O)c2ccccc21
PPO3	enzyme activity	inhibitor			pIC50	< 4.30	Cc1cccc(NC(=O)CSc2nc3ccccc3cc2C=Nn2c(S)nnc2-c2ccccc2)c1C
CNR1	calcium signal	antagonist	fluorescence		pIC50	5.87	O=c1c(NCCc2ccccc2C(F)(F)F)c(Nc2ccc(Cl)cc2)c1=O
Adenosine receptor A2a (ADORA2A, Homo sapiens, UniProt P29274)	ligand displacement		radioligand		pKi	6.30	Cc1cc(C)c2c(N)c(C(=O)Nc3ccon3)sc2n1
PPO3	enzyme activity	inhibitor			pIC50	< 4.30	O=C(CSc1nc2ccccc2cc1C=Nn1c(S)nnc1-c1ccccc1)Nc1ccc(Cl)cc1Cl
3-oxo-5-alpha-steroid 4-dehydrogenase 1 (SRD5A1, Homo sapiens, UniProt P18405)	enzyme activity in cells	inhibitor			pIC50	7.80	C[C@]12C=CC(=O)N[C@@H]1CC[C@@H]1[C@@H]2CC[C@]2(C)[C@@H](C(=O)Nc3cc(C(F)(F)F)ccc3C(F)(F)F)CC[C@@H]12
